# Results reported in PubChem BioAssay AID623869 (Vanderbilt High Throughput Screening Facility, 2012).
# Hit rate of the full screen: of about 2,100 compounds, about 75 (4%) were called active.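 How the source made its calls: active means calcium fluorescence trace judged by eye to show a response, as agonist, enhancer of the glutamate response, or inhibitor; inactive means trace judged by eye to show no response.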 The list comes from a sample in which actives are over-represented; it also holds similar structures and randomly drawn compounds.
# Biological target: Metabotropic glutamate receptor 8 (Rattus norvegicus) (UniProt P70579)
# Assay: rat mGlu8 modulation via Gqi9 calcium signal, confirmation, counter-screen for GIRK activator project, cell-based, HEK293 rmGlu8, Gqi9 chimera, Fluo-4 calcium (AID 623869)
# Conditions: HEK293 rmGlu8/Gqi9 calcium flux, Fluo-4 fluorescence; glutamate at EC20 added after compound
# Procedure, shortened: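 Material: rat mGlu8 HEK-293 cells with transient Gqi9. Medium: HEPES-buffered HBSS, pH 7.4. Compound: one dose, 20 µM addition solution, 0.2% DMSO. Schedule: compound 4 min before glutamate, then 2 min recording. Technique: Fluo-4 calcium fluorescence sampled at 1 Hz.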
# Metabotropic glutamate receptor 8 (Rattus norvegicus), sequence (P70579 whole entry, looked up): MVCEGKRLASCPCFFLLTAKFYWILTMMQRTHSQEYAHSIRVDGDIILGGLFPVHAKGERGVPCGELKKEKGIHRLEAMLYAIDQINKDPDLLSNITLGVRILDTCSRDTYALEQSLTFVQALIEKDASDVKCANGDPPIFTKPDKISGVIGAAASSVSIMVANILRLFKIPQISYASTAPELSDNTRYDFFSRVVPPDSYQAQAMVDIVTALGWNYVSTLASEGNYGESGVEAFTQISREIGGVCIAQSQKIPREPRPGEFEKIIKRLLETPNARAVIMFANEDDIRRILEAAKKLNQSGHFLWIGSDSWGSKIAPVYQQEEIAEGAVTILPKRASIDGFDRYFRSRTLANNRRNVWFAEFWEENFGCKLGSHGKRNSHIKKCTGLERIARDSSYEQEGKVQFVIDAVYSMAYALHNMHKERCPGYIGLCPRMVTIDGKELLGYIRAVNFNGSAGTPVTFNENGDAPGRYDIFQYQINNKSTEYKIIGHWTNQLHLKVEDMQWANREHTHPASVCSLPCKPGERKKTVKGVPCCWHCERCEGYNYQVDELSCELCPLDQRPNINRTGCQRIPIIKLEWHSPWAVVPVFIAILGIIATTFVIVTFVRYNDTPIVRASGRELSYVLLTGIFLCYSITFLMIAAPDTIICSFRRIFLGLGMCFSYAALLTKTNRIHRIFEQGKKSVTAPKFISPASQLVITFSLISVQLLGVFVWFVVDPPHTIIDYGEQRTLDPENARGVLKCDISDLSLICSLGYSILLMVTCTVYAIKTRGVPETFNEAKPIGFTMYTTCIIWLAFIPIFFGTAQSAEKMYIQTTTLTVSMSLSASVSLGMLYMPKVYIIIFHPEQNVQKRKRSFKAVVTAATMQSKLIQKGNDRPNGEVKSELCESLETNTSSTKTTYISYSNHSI
row,SMILES,outcome
1,O=C(NC(=S)N1CCN(c2ccc(C(F)(F)F)cc2[N+](=O)[O-])CC1)c1cccs1,inactive; 0
2,CSCSC1=C(C#N)C(c2ccccc2Cl)C(C(C)=O)=C(C)N1 (stereo not given),inactive; 0
3,C=CCN(CC=C)C(=S)NC(=O)c1ccc(OC)c(Br)c1,inactive; 0
4,COc1ccc(NC(=O)C(=O)NNC(=O)c2cccs2)cc1,inactive; 0
5,O=C(NC(=S)Nc1ccc(N2CCCCC2)cc1)c1ccco1,inactive; 0
6,O=C(Nc1nnc(-c2ccccc2Cl)o1)c1nc2ccccc2s1,active; 1
7,CC(C)CNC(=S)NC(=O)c1ccccc1Cl,inactive; 0
8,CCCn1c(=O)c2ccccc2n2c(SCCOc3ccccc3F)nnc12,active; 2
9,CCCn1c(=O)c2ccccc2n2c(SCC(=O)N3CCc4ccccc4C3)nnc12,inactive; 0
10,O=C(C1CCN(S(=O)(=O)c2cccc3cccnc23)CC1)N1CC=C(c2ccccc2)CC1,inactive; 0
11,O=C(N/N=C1/C(=O)c2cccc3cccc1c23)c1ccc(Cl)cc1,inactive; 0
12,COc1ccc(C(=O)NC(=S)N(Cc2ccccc2)Cc2ccccc2)cc1,inactive; 0
13,FC(F)(F)c1cnc(NNC(=S)Nc2ccccc2Cl)c(Cl)c1,active; 1
14,CCc1cc(C(=O)NNC(=S)Nc2cc(C)ccc2C)cs1,inactive; 0
15,Cc1cccc(NC(=S)NNC(=O)c2sccc2C)c1,inactive; 0
16,COc1ccc(-c2nnc3sc(C4CCCCC4)nn23)cc1OC,active; 2
17,O=C(NC(=S)N(Cc1ccccc1)Cc1ccccc1)c1ccccc1F,inactive; 0
18,CC(C)COn1c(=S)[nH]c2ccccc2c1=O,inactive; 0
19,S=c1[nH]nc(-c2ccccn2)n1/N=C/c1ccc(Br)s1,inactive; 0
20,CCOC(=O)c1c(NS(=O)(=O)c2ccc(Br)cc2)sc2c1CCC2,inactive; 0
21,Cc1cc(NC(=O)c2c(F)cccc2Cl)n(-c2nc3ccccc3[nH]2)n1,inactive; 0
22,CC1=NCCN1S(=O)(=O)c1cc(Cl)ccc1Cl,inactive; 0
23,Cc1ccc(C)c(NC(=S)NNC(=O)c2csc3c2CCC(C)C3)c1 (stereo not given),inactive; 0
24,Cc1ccc(Nc2cc(C)nn2-c2nc(C)cc(=O)[nH]2)cc1,active; -1
25,c1cc2c(cc1C1=Nn3c(nnc3C3CCCCC3)SC1)OCO2,inactive; 0
26,Cc1ccccc1C(=O)NNC(=O)C(=O)Nc1cccc(Cl)c1C,inactive; 0
27,Oc1ccccc1CNc1ccc(Br)cn1,active; -1
28,CCCN(CCC)C(=S)NC(=O)c1ccc(-c2ccccc2)cc1,inactive; 0
29,O=C(COc1ccccc1)NC(=S)Nc1cccc([N+](=O)[O-])c1,inactive; 0
30,O=C(NNc1nc2ccccc2nc1C(F)(F)F)c1ccccc1,inactive; 0
